Assay results: ChEMBL document CHEMBL4118097, “Selective Inhibitors of Dual Leucine Zipper Kinase (DLK, MAP3K12) with Activity in a Model of Alzheimer's Disease” (J Med Chem, 2017)

Key:
[1] = molecular target: T1, Mitogen-activated protein kinase kinase kinase 12 (Homo sapiens, UniProt Q12852); assay: Binding affinity to full length wild type human DLK (M1 to P859 residues) expressed in mammalian cells by KINOMEscan assay; type: cell-based
T1 sequence (Q12852 whole entry): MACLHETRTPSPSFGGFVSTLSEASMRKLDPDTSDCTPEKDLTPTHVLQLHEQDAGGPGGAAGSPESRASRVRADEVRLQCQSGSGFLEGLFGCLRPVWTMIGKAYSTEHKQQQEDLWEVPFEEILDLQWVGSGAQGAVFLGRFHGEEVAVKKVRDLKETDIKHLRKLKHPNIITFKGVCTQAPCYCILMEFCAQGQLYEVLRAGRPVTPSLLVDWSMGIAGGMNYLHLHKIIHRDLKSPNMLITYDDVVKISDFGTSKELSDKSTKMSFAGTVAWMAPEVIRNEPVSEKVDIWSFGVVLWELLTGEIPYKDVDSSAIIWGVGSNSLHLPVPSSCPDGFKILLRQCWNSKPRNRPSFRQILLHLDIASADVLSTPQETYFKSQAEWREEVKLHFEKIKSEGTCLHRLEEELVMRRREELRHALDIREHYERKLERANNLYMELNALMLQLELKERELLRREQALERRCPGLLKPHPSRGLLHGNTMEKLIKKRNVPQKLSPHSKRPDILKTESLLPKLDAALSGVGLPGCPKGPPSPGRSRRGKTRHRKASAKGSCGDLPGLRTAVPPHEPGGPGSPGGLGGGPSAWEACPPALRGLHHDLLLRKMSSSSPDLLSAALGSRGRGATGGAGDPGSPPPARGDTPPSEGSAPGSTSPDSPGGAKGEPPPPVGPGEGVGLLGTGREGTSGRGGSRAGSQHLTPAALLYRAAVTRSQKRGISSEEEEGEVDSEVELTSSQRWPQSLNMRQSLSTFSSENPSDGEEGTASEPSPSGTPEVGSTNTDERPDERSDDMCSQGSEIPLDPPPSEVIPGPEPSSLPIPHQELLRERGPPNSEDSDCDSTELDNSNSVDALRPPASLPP
Summary of the method: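 Binding measured in an outsourced KINOMEscan profiling service, run alongside the homologous kinase LZK; the value is reported as a dissociation constant (Kd).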

[2] = molecular target: Fibroblast growth factor receptor 4 (Homo sapiens) (UniProt P22455); assay: Inhibition of recombinant His-tagged human FGFR4 cytoplasmic domain expressed in baculovirus expression system at 1 uM by FRET assay relative to control
Chain of Fibroblast growth factor receptor 4 (Homo sapiens) (P22455 22-802 limits assumed): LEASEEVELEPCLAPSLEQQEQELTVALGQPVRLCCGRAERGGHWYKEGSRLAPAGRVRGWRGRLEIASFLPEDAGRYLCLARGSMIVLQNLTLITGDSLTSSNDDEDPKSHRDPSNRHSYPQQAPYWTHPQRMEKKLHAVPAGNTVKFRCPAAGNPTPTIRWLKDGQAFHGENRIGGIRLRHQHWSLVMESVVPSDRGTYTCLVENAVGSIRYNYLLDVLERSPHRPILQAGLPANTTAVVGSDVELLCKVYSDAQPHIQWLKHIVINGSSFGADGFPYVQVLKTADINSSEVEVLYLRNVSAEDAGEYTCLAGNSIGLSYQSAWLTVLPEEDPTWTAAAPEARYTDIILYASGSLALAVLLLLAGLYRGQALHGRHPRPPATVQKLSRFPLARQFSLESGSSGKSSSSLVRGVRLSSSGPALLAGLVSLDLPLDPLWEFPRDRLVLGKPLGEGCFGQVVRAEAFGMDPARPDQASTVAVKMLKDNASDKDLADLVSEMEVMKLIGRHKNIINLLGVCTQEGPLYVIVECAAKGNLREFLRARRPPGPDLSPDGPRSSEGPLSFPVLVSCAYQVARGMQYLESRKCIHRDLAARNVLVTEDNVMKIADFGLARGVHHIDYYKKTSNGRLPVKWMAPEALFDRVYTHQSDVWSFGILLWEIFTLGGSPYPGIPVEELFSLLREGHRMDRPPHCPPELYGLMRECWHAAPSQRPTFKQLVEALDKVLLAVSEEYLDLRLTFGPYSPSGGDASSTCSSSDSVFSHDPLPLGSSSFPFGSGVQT
Summary of the method: (§1)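 Single-point screen at 1 μM compound in a 220-kinase panel run by Life Technologies (SelectScreen). Z′-LYTE format: phosphorylation of a labeled peptide substrate read by FRET. Values are reported as percent inhibition.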

[3] = molecular target: Peroxisome proliferator-activated receptor delta (Homo sapiens) (UniProt Q03181); assay: Binding affinity to recombinant human PPARdelta at 10 uM relative to control
Summary of the method: (§2)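 Broad radioligand-binding and enzyme screening panel covering 42 targets (biogenic amine and neuropeptide receptors, ion channels, neurotransmitter transporters, acetylcholinesterase). Single test concentration of 10 μM. Results expressed as binding relative to control, with a hit defined as >50% of control.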

[4] = molecular target: Mitogen-activated protein kinase kinase kinase 5 (Homo sapiens) (UniProt Q99683); assay: Inhibition of recombinant full length GST-tagged human ASK1 expressed in baculovirus expression system at 1 uM by FRET assay relative to control
Summary of the method: (§3)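 Single-concentration screen at 1 μM in Life Technologies SelectScreen, across a 220-kinase panel. Z′-LYTE format measures phosphorylation of a labeled peptide by FRET. Results are reported as percent inhibition.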

[5] = molecular target: Serine/threonine-protein kinase Nek4 (Homo sapiens) (UniProt P51957); assay: Inhibition of recombinant full length GST-tagged human NEK4 expressed in baculovirus expression system at 1 uM by FRET assay relative to control; summary of the method: as §3
[6] = molecular target: Adrenergic receptor alpha-1 (Homo sapiens) (UniProt P35348+P25100+P35368); assay: Binding affinity to alpha1 adrenergic receptor (unknown origin) at 10 uM relative to control; type: protein assay; summary of the method: as §2
[7] = molecular target: RAC-alpha serine/threonine-protein kinase (Homo sapiens) (UniProt P31749); assay: Inhibition of recombinant full length His-tagged human AKT1 expressed in baculovirus expression system at 1 uM by FRET assay relative to control
[8] = molecular target: Insulin-like growth factor 1 receptor (Homo sapiens) (UniProt P08069); assay: Inhibition of recombinant His-tagged human IGF1R cytoplasmic domain (960 to 1397 residues) expressed in baculovirus expression system at 1 uM by FRET relative to control; summary of the method: as §1
[9] = molecular target: Serine/threonine-protein kinase 25 (Homo sapiens) (UniProt O00506); assay: Inhibition of recombinant full length GST-tagged human YSK1 expressed in baculovirus expression system at 1 uM by FRET assay relative to control
[10] = molecular target: Mitogen-activated protein kinase kinase kinase kinase 5 (Homo sapiens) (UniProt Q9Y4K4); assay: Inhibition of recombinant full length His-tagged human KHS1 expressed in baculovirus expression system at 1 uM by FRET assay relative to control
[11] = species: Homo sapiens; assay: Binding affinity to PDE rolipram binding site (unknown origin) receptor at 10 uM relative to control; summary of the method: as §2
[12] = molecular target: Tyrosine-protein kinase Fgr (Homo sapiens) (UniProt P09769); assay: Inhibition of recombinant full length His-tagged human FGR expressed in baculovirus expression system at 1 uM by FRET assay relative to control
Chain of Tyrosine-protein kinase Fgr (Homo sapiens) (P09769 2-529 limits assumed): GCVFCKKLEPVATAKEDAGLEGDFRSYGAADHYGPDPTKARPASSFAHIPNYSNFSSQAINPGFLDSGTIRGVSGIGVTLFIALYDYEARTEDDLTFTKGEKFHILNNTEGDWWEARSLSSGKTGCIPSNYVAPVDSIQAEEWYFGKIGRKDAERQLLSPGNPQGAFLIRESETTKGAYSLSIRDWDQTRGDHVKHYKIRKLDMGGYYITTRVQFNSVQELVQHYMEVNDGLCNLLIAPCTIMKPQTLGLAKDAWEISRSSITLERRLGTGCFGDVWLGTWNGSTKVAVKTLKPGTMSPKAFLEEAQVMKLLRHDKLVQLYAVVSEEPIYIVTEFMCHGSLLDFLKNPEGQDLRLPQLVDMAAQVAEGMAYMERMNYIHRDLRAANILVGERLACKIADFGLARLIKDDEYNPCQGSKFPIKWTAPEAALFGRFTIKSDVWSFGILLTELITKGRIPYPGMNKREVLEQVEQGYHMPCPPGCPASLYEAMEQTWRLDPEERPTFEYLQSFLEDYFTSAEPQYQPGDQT

[13] = species: Homo sapiens; assay: Binding affinity to sodium channel site 2 (unknown origin) receptor at 10 uM relative to control; summary of the method: as §2
[14] = molecular target: Serine/threonine-protein kinase SIK2 (Homo sapiens) (UniProt Q9H0K1); assay: Inhibition of SIK2 (unknown origin) at 1 uM by FRET assay relative to control
Chain of Serine/threonine-protein kinase SIK2 (Homo sapiens) (Q9H0K1 whole entry, looked up): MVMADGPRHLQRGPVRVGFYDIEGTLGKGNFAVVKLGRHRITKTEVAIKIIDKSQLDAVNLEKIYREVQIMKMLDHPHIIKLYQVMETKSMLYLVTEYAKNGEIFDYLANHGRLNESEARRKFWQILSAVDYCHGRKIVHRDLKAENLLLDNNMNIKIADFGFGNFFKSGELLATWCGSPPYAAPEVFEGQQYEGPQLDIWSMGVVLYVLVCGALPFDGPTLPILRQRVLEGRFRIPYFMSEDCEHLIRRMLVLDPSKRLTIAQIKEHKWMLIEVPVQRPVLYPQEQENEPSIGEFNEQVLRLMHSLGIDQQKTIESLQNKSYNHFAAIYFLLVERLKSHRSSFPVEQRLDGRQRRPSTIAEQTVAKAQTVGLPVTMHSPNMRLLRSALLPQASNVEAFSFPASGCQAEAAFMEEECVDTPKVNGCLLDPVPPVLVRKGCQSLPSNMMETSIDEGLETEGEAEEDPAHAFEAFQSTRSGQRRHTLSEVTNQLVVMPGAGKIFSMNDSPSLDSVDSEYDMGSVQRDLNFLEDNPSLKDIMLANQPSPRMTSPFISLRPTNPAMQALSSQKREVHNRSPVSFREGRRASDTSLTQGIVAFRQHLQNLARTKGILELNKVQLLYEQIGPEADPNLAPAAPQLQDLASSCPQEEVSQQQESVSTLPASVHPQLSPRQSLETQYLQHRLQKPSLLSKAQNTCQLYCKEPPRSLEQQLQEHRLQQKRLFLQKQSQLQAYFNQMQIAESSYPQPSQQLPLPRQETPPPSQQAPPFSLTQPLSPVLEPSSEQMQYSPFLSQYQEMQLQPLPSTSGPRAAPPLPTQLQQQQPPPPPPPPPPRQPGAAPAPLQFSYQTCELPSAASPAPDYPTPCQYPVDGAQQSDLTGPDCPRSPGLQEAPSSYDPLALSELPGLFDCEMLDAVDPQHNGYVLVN

[15] = molecular target: Mitogen-activated protein kinase 1 (Homo sapiens) (UniProt P28482); assay: Inhibition of recombinant GST-tagged human ERK2 expressed in Escherichia coli at 1 uM by FRET assay relative to control; summary of the method: as §1
[16] = molecular target: Protein kinase C theta type (Homo sapiens) (UniProt Q04759); assay: Inhibition of PKCtheta (unknown origin) at 1 uM by FRET assay relative to control
Chain of Protein kinase C theta type (Homo sapiens) (Q04759 whole entry, looked up, the tested form may be a part): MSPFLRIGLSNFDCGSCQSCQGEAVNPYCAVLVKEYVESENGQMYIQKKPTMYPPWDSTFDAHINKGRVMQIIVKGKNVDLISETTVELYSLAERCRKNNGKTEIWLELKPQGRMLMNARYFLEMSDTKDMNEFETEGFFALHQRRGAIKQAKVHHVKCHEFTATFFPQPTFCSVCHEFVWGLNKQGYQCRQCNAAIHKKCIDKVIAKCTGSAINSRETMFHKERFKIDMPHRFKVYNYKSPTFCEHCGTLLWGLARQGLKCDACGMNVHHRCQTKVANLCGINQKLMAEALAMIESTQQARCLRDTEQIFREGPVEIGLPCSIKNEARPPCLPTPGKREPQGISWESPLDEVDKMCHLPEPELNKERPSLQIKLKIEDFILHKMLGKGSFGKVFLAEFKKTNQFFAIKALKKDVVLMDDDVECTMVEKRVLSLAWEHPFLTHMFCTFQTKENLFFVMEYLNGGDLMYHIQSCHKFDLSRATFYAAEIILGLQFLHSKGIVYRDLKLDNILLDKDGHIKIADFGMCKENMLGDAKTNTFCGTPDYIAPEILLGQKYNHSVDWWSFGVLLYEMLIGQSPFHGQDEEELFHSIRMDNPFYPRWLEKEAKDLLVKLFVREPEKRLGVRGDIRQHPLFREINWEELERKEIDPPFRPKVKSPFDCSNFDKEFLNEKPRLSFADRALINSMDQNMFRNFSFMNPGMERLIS

[17] = molecular target: Receptor-type tyrosine-protein kinase FLT3 (Homo sapiens, UniProt P36888); assay: Inhibition of recombinant His-tagged human FLT3 cytoplasmic domain expressed in baculovirus expression system by FRET assay
Chain of Receptor-type tyrosine-protein kinase FLT3 (P36888 whole entry, the tested form may be a part): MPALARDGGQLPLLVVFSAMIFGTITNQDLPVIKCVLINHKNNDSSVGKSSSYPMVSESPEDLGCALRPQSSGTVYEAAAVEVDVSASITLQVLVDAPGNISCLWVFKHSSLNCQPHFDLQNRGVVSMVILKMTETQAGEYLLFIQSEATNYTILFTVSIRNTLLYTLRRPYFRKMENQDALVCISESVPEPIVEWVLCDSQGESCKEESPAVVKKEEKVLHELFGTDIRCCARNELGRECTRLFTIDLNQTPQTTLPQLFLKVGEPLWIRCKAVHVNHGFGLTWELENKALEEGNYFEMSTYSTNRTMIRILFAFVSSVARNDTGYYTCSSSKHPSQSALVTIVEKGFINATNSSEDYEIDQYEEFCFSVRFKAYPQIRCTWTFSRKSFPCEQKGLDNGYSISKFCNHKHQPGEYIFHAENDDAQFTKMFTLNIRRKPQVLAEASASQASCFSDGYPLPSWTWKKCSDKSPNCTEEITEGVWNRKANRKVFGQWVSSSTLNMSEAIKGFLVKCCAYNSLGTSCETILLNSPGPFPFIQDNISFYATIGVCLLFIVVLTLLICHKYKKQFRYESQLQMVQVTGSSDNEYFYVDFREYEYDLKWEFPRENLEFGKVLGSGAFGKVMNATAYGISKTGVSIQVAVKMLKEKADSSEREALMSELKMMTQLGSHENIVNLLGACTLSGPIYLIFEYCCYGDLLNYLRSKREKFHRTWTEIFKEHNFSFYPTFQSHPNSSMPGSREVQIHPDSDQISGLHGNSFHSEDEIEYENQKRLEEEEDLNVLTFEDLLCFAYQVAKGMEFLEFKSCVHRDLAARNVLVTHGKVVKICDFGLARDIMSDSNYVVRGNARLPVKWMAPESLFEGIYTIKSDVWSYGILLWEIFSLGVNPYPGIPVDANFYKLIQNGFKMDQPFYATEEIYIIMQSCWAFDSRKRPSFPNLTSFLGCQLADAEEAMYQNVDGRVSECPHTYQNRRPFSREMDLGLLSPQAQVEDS

[18] = molecular target: Serine/threonine-protein kinase 4 (Homo sapiens) (UniProt Q13043); assay: Inhibition of recombinant full length GST-tagged human MST1 expressed in baculovirus at 1 uM by FRET assay relative to control; summary of the method: as §3
Chain of Serine/threonine-protein kinase 4 (Homo sapiens) (Q13043 whole entry): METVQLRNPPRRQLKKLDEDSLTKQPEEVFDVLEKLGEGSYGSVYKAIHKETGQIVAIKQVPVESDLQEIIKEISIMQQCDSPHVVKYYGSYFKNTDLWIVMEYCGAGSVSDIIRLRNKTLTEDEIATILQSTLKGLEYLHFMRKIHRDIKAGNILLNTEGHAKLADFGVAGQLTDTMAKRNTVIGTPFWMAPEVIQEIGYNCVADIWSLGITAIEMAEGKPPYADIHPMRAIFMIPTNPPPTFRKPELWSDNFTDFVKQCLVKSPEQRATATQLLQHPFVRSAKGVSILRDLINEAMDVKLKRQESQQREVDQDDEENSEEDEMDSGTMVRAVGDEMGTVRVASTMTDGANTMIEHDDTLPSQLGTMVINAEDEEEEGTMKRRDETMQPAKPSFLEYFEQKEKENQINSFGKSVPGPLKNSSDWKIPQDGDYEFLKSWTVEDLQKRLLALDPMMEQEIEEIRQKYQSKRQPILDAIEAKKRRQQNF

[19] = molecular target: Cyclin-dependent kinase 1/cyclin B1 (Homo sapiens) (UniProt P06493+P14635); assay: Inhibition of recombinant full length His-tagged human CDK1/CyclinB expressed in baculovirus expression system at 1 uM by FRET assay relative to control
[20] = molecular target: D(1A) dopamine receptor (Homo sapiens) (UniProt P21728); assay: Binding affinity to recombinant full length human D1 dopamine receptor at 10 uM relative to control; summary of the method: as §2
Chain of D(1A) dopamine receptor (Homo sapiens) (P21728 whole entry, the tested form may be a part): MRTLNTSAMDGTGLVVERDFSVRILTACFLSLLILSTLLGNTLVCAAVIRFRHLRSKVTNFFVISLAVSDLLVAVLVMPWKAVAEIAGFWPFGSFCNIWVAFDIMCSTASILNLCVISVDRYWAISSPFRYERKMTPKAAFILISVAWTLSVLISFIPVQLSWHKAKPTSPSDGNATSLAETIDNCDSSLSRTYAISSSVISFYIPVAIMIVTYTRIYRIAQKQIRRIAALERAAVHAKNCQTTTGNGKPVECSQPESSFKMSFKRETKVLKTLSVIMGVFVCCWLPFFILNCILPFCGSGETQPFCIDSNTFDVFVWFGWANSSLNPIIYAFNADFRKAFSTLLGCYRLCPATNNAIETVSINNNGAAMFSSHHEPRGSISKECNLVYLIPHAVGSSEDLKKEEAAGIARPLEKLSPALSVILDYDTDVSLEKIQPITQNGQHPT

[21] = molecular target: Ephrin type-A receptor 7 (Homo sapiens, UniProt Q15375); assay: Inhibition of recombinant GST-tagged human EphA7 cytoplasmic domain expressed in baculovirus expression system at 1 uM by FRET assay relative to control; summary of the method: as §1

Nc1ncc(-c2cc([C@H]3[C@@H]4CN(C5COC5)C[C@@H]43)n(CC3CC3)n2)cc1C(F)(F)F
Kd [1]: 0.0051 µM
inhibition [2]: 6.3%
Activity [3]: > 50%
inhibition [4]: 3.1%
inhibition [5]: 2.4%
Activity [6]: > 50%
inhibition [7]: -0.4%
inhibition [8]: 13.8%
inhibition [9]: -3.8%
inhibition [10]: 22.2%
Activity [11]: > 50%
inhibition [12]: 32.2%
Activity [13]: > 50%
inhibition [14]: 18.4%
inhibition [15]: 6.3%
inhibition [16]: 0.3%
IC50 [17]: 0.238 µM
inhibition [18]: -8.7%
inhibition [19]: 2.4%
Activity [20]: > 50%
inhibition [21]: 51.4%

CC(C)n1nc(-c2cnc(N)c(OC(F)(F)F)c2)cc1[C@H]1[C@@H]2CN(C3COC3)C[C@@H]21
Kd [1]: 0.011 µM
inhibition [2]: 1.2%
Activity [3]: > 50%
inhibition [4]: -5.3%
inhibition [5]: 0.1%
Activity [6]: > 50%
inhibition [7]: 1.7%
inhibition [8]: 9.3%
inhibition [9]: 8%
inhibition [10]: 25.1%
Activity [11]: > 50%
inhibition [12]: 31.9%
Activity [13]: > 50%
inhibition [14]: 10.8%
inhibition [15]: 5.2%
inhibition [16]: 9.3%
IC50 [17]: 0.709 µM
inhibition [18]: 3.5%
inhibition [19]: 16%
Activity [20]: > 50%
inhibition [21]: 39%
